pIC50: −log10 of the molar value.
Columns and labels:
Coagulation factor X = Coagulation factor X (Homo sapiens, UniProt P00742); assay: Inhibition of human factor 10a
Homo sapiens [1] = species on record: Homo sapiens; assay: Selectivity for human factor 10a over human thrombin
Plasma [2] = assay: Anticoagulant activity in mouse plasma assessed as concentration required to double prothrombin time; type: functional
Summary of the method: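 Pooled citrated mouse plasma was incubated with diluted compound for 1 min at 37 °C. Brain thromboplastin PT reagent was then added to start clotting, and clot time was read on a coagulometer. The concentration doubling clotting time (CT₂) was estimated from each individual dose–response curve.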

Homo sapiens [3] = species on record: Homo sapiens; assay: Selectivity for human factor 10a over human trypsin
Trypsin = Trypsin (Homo sapiens, UniProt P07477+P07478+P35030); assay: Inhibition of human trypsin; type: protein assay
Prothrombin = Prothrombin (Homo sapiens, UniProt P00734); assay: Inhibition of human thrombin
Plasma [4] = assay: Anticoagulant activity in human plasma assessed as concentration required to double prothrombin time; type: functional
Mus musculus = assay: Anticoagulant activity in ICR mouse plasma assessed as PT-prolongation at 100 mg/kg, po after 0.5 hrs relative to control; type: functional
Summary of the method: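 Male ICR mice (20–35 g), fasted overnight, were given compound orally by gastric tube at 100 mg/kg as a suspension in 0.5% methylcellulose. At 0.5 h, blood was drawn from the abdominal vena cava into 3.8% citrate, and platelet-poor plasma was prepared by centrifugation. PT was measured and expressed as percent change versus vehicle or normal plasma, mean ± SEM, n = 3.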

Chain of Coagulation factor X (P00742 41-179 limits assumed): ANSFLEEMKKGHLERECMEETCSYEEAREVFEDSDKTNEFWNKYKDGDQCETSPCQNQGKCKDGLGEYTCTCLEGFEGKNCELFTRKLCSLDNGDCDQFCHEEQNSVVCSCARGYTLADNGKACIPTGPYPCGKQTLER
Chain of Coagulation factor X (P00742 235-488 limits assumed): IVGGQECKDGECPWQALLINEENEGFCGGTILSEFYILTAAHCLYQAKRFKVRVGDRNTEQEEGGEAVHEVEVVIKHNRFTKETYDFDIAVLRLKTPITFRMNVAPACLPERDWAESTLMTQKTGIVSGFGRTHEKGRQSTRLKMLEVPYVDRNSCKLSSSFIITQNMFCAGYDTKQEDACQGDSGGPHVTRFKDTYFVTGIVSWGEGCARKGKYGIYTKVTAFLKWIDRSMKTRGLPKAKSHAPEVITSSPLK

| SMILES | pIC50 (Coagulation factor X) | Selectivity ratio (Homo sapiens [1]) | Selectivity ratio (Homo sapiens [3]) | IC50 (Trypsin) [µM] | pIC50 (Prothrombin) | Activity (Plasma [2]) [µM] | Activity (Plasma [4]) [µM] | Activity (Mus musculus) [%] |
| --- | --- | --- | --- | --- | --- | --- | --- | --- |
| CCOC(=O)CC(=O)N(Cc1ccc2ccc(/C(N)=N\O)cc2c1)C1CCN(S(=O)(=O)c2cc(OC)ccc2OC)CC1 |  | > 7000 | > 100 |  |  |  |  | 109 |
| CS(=O)(=O)N(Cc1ccc2ccc(C(=N)N)cc2c1)C1CCN(Cc2cccc(Cl)c2)CC1 | 5.77 | > 7000 | > 100 |  |  |  |  |  |
| CCOC(=O)CS(=O)(=O)N(Cc1ccc2ccc(/C(N)=N\O)cc2c1)C1CCN(S(=O)(=O)c2cc(OC)ccc2OC)CC1 |  |  |  |  |  |  |  | 101 |
| CS(=O)(=O)N(Cc1ccc2ccc(C(=N)N)cc2c1)C1CCN(S(=O)(=O)c2c(Cl)cccc2Cl)CC1 | < 4.00 | > 7000 | > 100 |  |  |  |  |  |
| CCOC(=O)CS(=O)(=O)N(C/C=C/c1cccc(/C(N)=N\O)c1)C1CCN(S(=O)(=O)c2cc(OC)ccc2OC)CC1 |  | > 7000 | > 100 |  |  |  |  | 116 |
| CS(=O)(=O)N(Cc1ccc2ccc(C(=N)N)cc2c1)C1CCN(S(=O)(=O)c2ccc(Cl)c(Cl)c2)CC1 | 6.72 | > 7000 | > 100 |  |  |  |  |  |
| COc1ccc(OC)c(S(=O)(=O)N2CCC(N(C)Cc3ccc4ccc(C(=N)N)cc4c3)CC2)c1 | 6.23 |  |  |  |  |  |  |  |
| Cc1ccccc1S(=O)(=O)N1CCC(N(Cc2ccc3ccc(C(=N)N)cc3c2)S(C)(=O)=O)CC1 | 6.02 | > 7000 | > 100 |  |  |  |  |  |
| CS(=O)(=O)N(Cc1ccc2ccc(C(=N)N)cc2c1)C1CCN(S(=O)(=O)c2cccc(F)c2)CC1 | 6.10 | > 7000 | > 100 |  |  |  |  |  |
| CS(=O)(=O)N(Cc1ccc2ccc(C(=N)N)cc2c1)C1CCN(S(=O)(=O)c2ccccc2Cl)CC1 | 6.46 | > 7000 | > 100 |  |  |  |  |  |
| Cc1ccc(S(=O)(=O)N2CCC(N(Cc3ccc4ccc(C(=N)N)cc4c3)S(C)(=O)=O)CC2)cc1 | < 4.00 | > 7000 | > 100 |  |  |  |  |  |
| CS(=O)(=O)N(Cc1ccc2ccc(C(=N)N)cc2c1)C1CCN(S(=O)(=O)c2cccc(Cl)c2Cl)CC1 | 6.25 | > 7000 | > 100 |  |  |  |  |  |
| CS(=O)(=O)N1CCC(N(Cc2ccc3ccc(C(=N)N)cc3c2)S(C)(=O)=O)CC1 | < 4.00 | > 7000 | > 100 |  |  |  |  |  |
| CS(=O)(=O)N(Cc1ccc2ccc(C(=N)N)cc2c1)C1CCN(C(=O)c2cccc(Cl)c2)CC1 | < 4.00 | > 7000 | > 100 |  |  |  |  |  |
| CS(=O)(=O)N(Cc1ccc2ccc(C(=N)N)cc2c1)C1CCN(C(=O)c2cccc(C#N)c2)CC1 | < 4.00 | > 7000 | > 100 |  |  |  |  |  |
| CS(=O)(=O)N(Cc1ccc2ccc(C(=N)N)cc2c1)C1CCN(Cc2cccc(C#N)c2)CC1 | 5.64 | > 7000 | > 100 |  |  |  |  |  |
| CCOC(=O)CC(=O)N(C/C=C/c1cccc(/C(N)=N\O)c1)C1CCN(S(=O)(=O)c2cc(OC)ccc2OC)CC1 |  | > 7000 | > 100 |  |  |  |  | 187 |
| CS(=O)(=O)N(Cc1ccc2ccc(C(=N)N)cc2c1)C1CCN(S(=O)(=O)c2ccccc2)CC1 | 6.07 |  |  |  |  |  |  |  |
| CS(=O)(=O)N(Cc1ccc2ccc(C(=N)N)cc2c1)C1CCN(S(=O)(=O)c2cccc(-c3ccccc3)c2)CC1 | 6.70 |  |  |  |  |  |  |  |
| CS(=O)(=O)N(Cc1ccc2ccc(C(=N)N)cc2c1)C1CCNCC1 | < 4.00 | > 7000 | > 100 |  |  |  |  |  |
| Cc1cccc(S(=O)(=O)N2CCC(N(Cc3ccc4ccc(C(=N)N)cc4c3)S(C)(=O)=O)CC2)c1 | 6.60 |  |  |  |  |  |  |  |
| CC(=N)N1CC[C@H](Oc2ccc([C@H](Cc3ccc4ccc(C(=N)N)cc4c3)C(=O)O)cc2)C1 [DX-9065A] |  |  |  | 3.2 |  | 4.9 | 0.55 | 151 |
| CS(=O)(=O)N(Cc1ccc2ccc(C(=N)N)cc2c1)C1CCN(S(=O)(=O)c2ccc(Cl)cc2)CC1 | 5.80 |  |  |  |  |  |  |  |
| CS(=O)(=O)N(Cc1ccc2ccc(C(=N)N)cc2c1)C1CCN(S(=O)(=O)c2cccc(C#N)c2)CC1 | 6.77 |  |  |  |  |  |  |  |

The remaining compounds from weak to strong by pIC50 (Coagulation factor X), led by results:

| pIC50 (Coagulation factor X) | Selectivity ratio (Homo sapiens [1]) | Selectivity ratio (Homo sapiens [3]) | IC50 (Trypsin) [µM] | pIC50 (Prothrombin) | SMILES | Activity (Plasma [2]) [µM] | Activity (Plasma [4]) [µM] | Activity (Mus musculus) [%] |
| --- | --- | --- | --- | --- | --- | --- | --- | --- |
| 7.00 |  |  |  |  | CS(=O)(=O)N(Cc1ccc2ccc(C(=N)N)cc2c1)C1CCN(S(=O)(=O)c2cc(Cl)sc2Cl)CC1 |  |  |  |
| 7.05 |  |  |  |  | CS(=O)(=O)N(Cc1ccc2ccc(C(=N)N)cc2c1)C1CCN(c2ccncc2)CC1 |  |  |  |
| 7.19 |  |  |  |  | CS(=O)(=O)N(Cc1ccc2ccc(C(=N)N)cc2c1)C1CCN(S(=O)(=O)c2cc(Cl)ccc2Cl)CC1 |  |  |  |
| 7.24 | > 7000 | > 100 |  |  | COc1ccc(C)cc1S(=O)(=O)N1CCC(N(Cc2ccc3ccc(C(=N)N)cc3c2)S(C)(=O)=O)CC1 |  |  |  |
| 7.31 |  |  |  |  | CS(=O)(=O)N(Cc1ccc2ccc(C(=N)N)cc2c1)C1CCN(S(=O)(=O)c2cccc(Cl)c2)CC1 |  |  |  |
| 7.41 | > 7000 | > 100 |  |  | COc1ccc(Cl)cc1S(=O)(=O)N1CCC(N(Cc2ccc3ccc(C(=N)N)cc3c2)S(C)(=O)=O)CC1 |  |  |  |
| 7.89 | > 7000 | > 100 | 6 | < 4.00 | COc1ccc(OC)c(S(=O)(=O)N2CCC(N(C/C=C/c3cccc(C(=N)N)c3)C(=O)CC(=O)O)CC2)c1 | 1.4 | 0.55 | 104 |
| 7.89 | > 7000 | > 100 | 2.7 | < 4.00 | COc1ccc(OC)c(S(=O)(=O)N2CCC(N(Cc3ccc4ccc(C(=N)N)cc4c3)S(=O)(=O)CC(=O)O)CC2)c1 | 1.7 | 0.55 |  |
| 7.92 | > 7000 | > 100 | 2.5 | < 4.00 | COc1ccc(OC)c(S(=O)(=O)N2CCC(N(Cc3ccc4ccc(C(=N)N)cc4c3)C(C)=O)CC2)c1 |  |  |  |
| 7.96 | > 7000 | > 100 | 1.1 | < 4.00 | COc1ccc(OC)c(S(=O)(=O)N2CCC(N(Cc3ccc4ccc(C(=N)N)cc4c3)S(C)(=O)=O)CC2)c1 |  |  |  |
| 8.00 | > 7000 | > 100 | 5.3 | < 4.00 | COc1ccc(OC)c(S(=O)(=O)N2CCC(N(C/C=C/c3cccc(C(=N)N)c3)S(=O)(=O)CC(=O)O)CC2)c1 | 1.2 | 0.47 |  |
| 8.09 | > 7000 | > 100 | 3.7 | < 4.00 | COc1ccc(OC)c(S(=O)(=O)N2CCC(N(Cc3ccc4ccc(C(=N)N)cc4c3)C(=O)CC(=O)O)CC2)c1 | 1.6 | 0.56 |  |
